{"source": "ChEMBL document CHEMBL4251723", "about": "“Antibacterial Dimeric Acylphloroglucinols from Hypericum japonicum” (J Nat Prod, 2018)", "key": {"Staphylococcus aureus": {"tested_on": "Staphylococcus aureus", "assay": "Antibacterial activity against Staphylococcus aureus […]", "assay_type": "functional", "method_in_brief": "(§1)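 24 h growth-inhibition (MIC) assay. Final test concentration range was 50−3.13 μg/mL or 2.0−0.05 μg/mL depending on compound. Cefotaxime sodium served as positive control. Each experiment was repeated three times.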"}, "Escherichia coli": {"tested_on": "Escherichia coli", "assay": "Antibacterial activity against Escherichia coli ATCC 11775", "assay_type": "functional", "conditions": "DSM 30083 = JCM 1649 = ATCC 11775", "method_in_brief": "as §1"}, "Enterococcus faecalis": {"tested_on": "Enterococcus faecalis", "assay": "Antibacterial activity against Enterococcus faecalis ATCC 10541", "assay_type": "functional", "method_in_brief": "as §1"}, "Salmonella typhimurium": {"tested_on": "Salmonella typhimurium", "assay": "Antibacterial activity against Salmonella typhimurium ATCC 6539", "assay_type": "functional, Salmonella enterica subsp. enterica serovar Typhimurium", "conditions": "Salmonella enterica", "method_in_brief": "as §1"}, "[1]": {"target": "T1, Pancreatic triacylglycerol lipase (Sus scrofa, UniProt P00591)", "T1 sequence (P00591 whole entry)": "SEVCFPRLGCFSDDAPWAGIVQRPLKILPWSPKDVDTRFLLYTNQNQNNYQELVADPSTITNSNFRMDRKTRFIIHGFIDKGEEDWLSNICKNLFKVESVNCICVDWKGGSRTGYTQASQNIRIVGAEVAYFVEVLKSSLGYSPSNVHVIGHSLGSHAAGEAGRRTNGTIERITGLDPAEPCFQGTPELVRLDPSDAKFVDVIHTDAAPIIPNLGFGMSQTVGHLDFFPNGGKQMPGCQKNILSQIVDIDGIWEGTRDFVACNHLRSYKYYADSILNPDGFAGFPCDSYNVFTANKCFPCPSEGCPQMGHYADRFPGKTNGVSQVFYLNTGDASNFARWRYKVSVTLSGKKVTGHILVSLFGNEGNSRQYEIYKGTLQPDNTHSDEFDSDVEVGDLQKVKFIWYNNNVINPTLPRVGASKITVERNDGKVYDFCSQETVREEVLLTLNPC", "assay": "Inhibition of porcine pancreatic lipase using p-NPB as substrate pretreated for 15 mins followed by substrate addition measured after 15 mins by spectrophometric method"}}}
{"compound": "C=C(CCC=C(C)C)C(O)Cc1c(O)c(CC2=C(O)C(C)(C)C(O)=C(C(=O)C(C)CC)C2=O)c(O)c(C(=O)C(C)C)c1O", "note": "(centres undefined)", "values": [{"measurement": "MIC", "setting": "Staphylococcus aureus", "value": 3.3, "unit": "µM"}, {"measurement": "MIC", "setting": "Escherichia coli", "value": 0.8, "unit": "µM"}, {"measurement": "MIC", "setting": "Enterococcus faecalis", "value": 0.8, "unit": "µM"}, {"measurement": "MIC", "setting": "Salmonella typhimurium", "value": 0.8, "unit": "µM"}, {"measurement": "IC50", "setting": "[1]", "value": 14.5, "unit": "µM"}]}
{"compound": "CC(C)=CCC[C@]1(C)Oc2c(c(O)c(CC3=C(O)C(C)(C)C(O)=C(C(=O)C(C)C)C3=O)c(O)c2C(=O)C(C)C)C[C@H]1O", "values": [{"measurement": "MIC", "setting": "Staphylococcus aureus", "value": 85.6, "unit": "µM"}, {"measurement": "MIC", "setting": "Escherichia coli", "value": 21.4, "unit": "µM"}, {"measurement": "MIC", "setting": "Enterococcus faecalis", "value": 10.7, "unit": "µM"}, {"measurement": "MIC", "setting": "Salmonella typhimurium", "value": 5.4, "unit": "µM"}]}
{"compound": "CCC(C)C(=O)C1=C(O)C(C)(C)C(O)=C(Cc2c(O)cc(OCC=C(C)C)c(C(=O)c3ccccc3)c2O)C1=O", "note": "(centres undefined)", "values": [{"measurement": "MIC", "setting": "Staphylococcus aureus", "value": 1.8, "unit": "µM"}, {"measurement": "MIC", "setting": "Escherichia coli", "value": 1.8, "unit": "µM"}, {"measurement": "MIC", "setting": "Enterococcus faecalis", "value": 1.8, "unit": "µM"}, {"measurement": "MIC", "setting": "Salmonella typhimurium", "value": 0.9, "unit": "µM"}]}
{"compound": "CC(C)=CCC/C(C)=C/Cc1c(O)c(CC2=C(O)C(C)(C)C(O)=C(C(=O)C(C)C)C2=O)c(O)c(C(=O)C(C)C)c1O", "values": [{"measurement": "MIC", "setting": "Staphylococcus aureus", "value": 1.8, "unit": "µM"}, {"measurement": "MIC", "setting": "Escherichia coli", "value": 0.9, "unit": "µM"}, {"measurement": "MIC", "setting": "Enterococcus faecalis", "value": 1.8, "unit": "µM"}, {"measurement": "MIC", "setting": "Salmonella typhimurium", "value": 1.8, "unit": "µM"}]}
{"compound": "C=C(CCC=C(C)C)C(O)Cc1c(O)c(CC2=C(O)C(C)(C)C(O)=C(C(=O)C(C)C)C2=O)c(O)c(C(=O)C(C)C)c1O", "note": "(centres undefined)", "values": [{"measurement": "MIC", "setting": "Staphylococcus aureus", "value": 1.7, "unit": "µM"}, {"measurement": "MIC", "setting": "Escherichia coli", "value": 0.9, "unit": "µM"}, {"measurement": "MIC", "setting": "Enterococcus faecalis", "value": 0.9, "unit": "µM"}, {"measurement": "MIC", "setting": "Salmonella typhimurium", "value": 0.9, "unit": "µM"}]}
{"compound": "CC(C)=CCOc1cc(O)c(CC2=C(O)C(C)(C)C(O)=C(C(=O)C(C)C)C2=O)c(O)c1C(=O)c1ccccc1", "values": [{"measurement": "MIC", "setting": "Staphylococcus aureus", "value": 1.9, "unit": "µM"}, {"measurement": "MIC", "setting": "Escherichia coli", "value": 1.9, "unit": "µM"}, {"measurement": "MIC", "setting": "Enterococcus faecalis", "value": 1.9, "unit": "µM"}, {"measurement": "MIC", "setting": "Salmonella typhimurium", "value": 0.9, "unit": "µM"}]}
{"compound": "CCC(C)C(=O)C1=C(O)C(C)(C)C(O)=C(Cc2c(O)c(C/C=C(\\C)CCC=C(C)C)c(O)c(C(=O)C(C)C)c2O)C1=O", "note": "(centres undefined)", "values": [{"measurement": "MIC", "setting": "Staphylococcus aureus", "value": 3.4, "unit": "µM"}, {"measurement": "MIC", "setting": "Escherichia coli", "value": 0.9, "unit": "µM"}, {"measurement": "MIC", "setting": "Enterococcus faecalis", "value": 1.7, "unit": "µM"}, {"measurement": "MIC", "setting": "Salmonella typhimurium", "value": 1.7, "unit": "µM"}, {"measurement": "IC50", "setting": "[1]", "value": 8.3, "unit": "µM"}]}
{"compound": "CO/N=C(\\C(=O)N[C@@H]1C(=O)N2C(C(=O)O)=C(COC(C)=O)CS[C@H]12)c1csc(N)n1", "note": "[CEFOTAXIME SODIUM]", "values": [{"measurement": "MIC", "setting": "Staphylococcus aureus", "value": 3.3, "unit": "µM"}, {"measurement": "MIC", "setting": "Escherichia coli", "value": 0.4, "unit": "µM"}, {"measurement": "MIC", "setting": "Enterococcus faecalis", "value": 0.4, "unit": "µM"}, {"measurement": "MIC", "setting": "Salmonella typhimurium", "value": 3.3, "unit": "µM"}]}
